Reference: ChEMBL document CHEMBL1140496, “Discovery of N-phenyl nicotinamides as potent inhibitors of Kdr” (Bioorg Med Chem Lett, 2007)

Experiments:
[1] = target: T1, Vascular endothelial growth factor receptor 2 (Homo sapiens, UniProt P35968); experiment: Inhibition of phosphorylated-Kdr after 30 mins
[2] = target: T1, Vascular endothelial growth factor receptor 2; experiment: Inhibition of unphosphorylated-Kdr after 30 mins
HUVEC [3] = experiment: Antiproliferative activity against VEGF-driven HUVEC; type: functional, cell-based; conditions: Homo sapiens
HUVEC [4] = experiment: Antiproliferative activity against bFGF-driven HUVEC; type: functional, cell-based; conditions: Homo sapiens
[5] = Bioavailability in rat at 100 mg/kg; type: ADME, organism-based; conditions: in vivo
[6] = Clearance in rat at 100 mg/kg; type: ADME, organism-based; parameters: dose 100 mg/kg; conditions: in vivo
[7] = AUC in rat at 100 mg/kg; type: ADME, organism-based; parameters: dose 100 mg/kg; conditions: plasma
A-431 = experiment: Antitumor activity in A431 cells xenografted po dosed nude mouse assessed as delay in disease progression administered twice daily; type: functional, organism-based; conditions: Homo sapiens
How it was run: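 Nude mice bearing A431 human […] epidermoid carcinoma xenografts received oral doses twice daily at 37.5, 75 or 150 mg/kg, against vehicle. Tumor size (cubic mm) was followed from about day 5 to day 23, with percent body weight also tracked. Groups were compared by p-values.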

T1 sequence (P35968 whole entry): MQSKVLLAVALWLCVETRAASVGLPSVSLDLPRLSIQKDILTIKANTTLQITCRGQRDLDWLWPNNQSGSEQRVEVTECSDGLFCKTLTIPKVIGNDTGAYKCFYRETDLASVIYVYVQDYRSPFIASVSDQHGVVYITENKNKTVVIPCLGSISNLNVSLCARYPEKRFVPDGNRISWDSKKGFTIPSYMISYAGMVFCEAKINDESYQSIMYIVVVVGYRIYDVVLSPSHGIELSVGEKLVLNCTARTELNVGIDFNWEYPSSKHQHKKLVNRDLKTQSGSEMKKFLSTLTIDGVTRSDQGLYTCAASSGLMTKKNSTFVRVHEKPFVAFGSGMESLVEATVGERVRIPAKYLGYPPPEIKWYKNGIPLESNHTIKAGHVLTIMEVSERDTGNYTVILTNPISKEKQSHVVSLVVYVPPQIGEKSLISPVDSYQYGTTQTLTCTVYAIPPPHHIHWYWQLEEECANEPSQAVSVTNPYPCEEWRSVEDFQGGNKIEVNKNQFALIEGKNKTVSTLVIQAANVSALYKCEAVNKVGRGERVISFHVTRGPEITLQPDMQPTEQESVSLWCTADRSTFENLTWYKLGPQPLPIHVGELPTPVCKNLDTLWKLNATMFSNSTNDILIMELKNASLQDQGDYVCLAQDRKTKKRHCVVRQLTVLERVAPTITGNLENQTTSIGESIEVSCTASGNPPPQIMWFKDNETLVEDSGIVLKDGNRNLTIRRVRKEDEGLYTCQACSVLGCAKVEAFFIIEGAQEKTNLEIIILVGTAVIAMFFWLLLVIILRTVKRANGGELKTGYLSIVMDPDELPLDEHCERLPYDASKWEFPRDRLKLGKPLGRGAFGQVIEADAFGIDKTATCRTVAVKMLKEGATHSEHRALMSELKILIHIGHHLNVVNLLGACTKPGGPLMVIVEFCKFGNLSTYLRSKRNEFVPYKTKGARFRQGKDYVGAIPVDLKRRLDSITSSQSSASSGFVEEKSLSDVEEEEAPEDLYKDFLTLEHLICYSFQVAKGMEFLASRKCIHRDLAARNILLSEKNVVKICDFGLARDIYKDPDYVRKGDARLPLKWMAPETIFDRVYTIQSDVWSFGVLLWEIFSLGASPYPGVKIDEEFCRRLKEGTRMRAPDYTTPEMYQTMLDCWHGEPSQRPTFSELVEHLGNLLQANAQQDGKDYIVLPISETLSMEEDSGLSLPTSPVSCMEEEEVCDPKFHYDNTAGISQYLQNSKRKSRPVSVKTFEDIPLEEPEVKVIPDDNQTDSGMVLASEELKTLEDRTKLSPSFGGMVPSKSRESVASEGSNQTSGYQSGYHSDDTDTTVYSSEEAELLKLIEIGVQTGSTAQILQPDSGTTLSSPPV

| Ki [1] | SMILES | further results |
| --- | --- | --- |
| 135 nM | O=C(Nc1ccc(Oc2ccccc2)cc1)c1cccnc1NCc1ccc(F)cc1 | – |
| 17 nM | O=C(Nc1ccc(Cl)c(Cl)c1)c1cccnc1NCc1ccncc1 | – |
| 29 nM | CCOC(=O)c1coc(-c2cccc(NC(=O)c3cccnc3NCc3ccncc3)c2)c1 | – |
| > 6660 nM | CC(O)c1cccc(NC(=O)c2cccnc2NCc2ccncc2)c1 (configuration not stated) | – |
| 490 nM | O=C(Nc1ccc(Cl)cc1)c1cc(Br)cnc1NCc1ccncc1 | – |
| 38 nM | O=C(Nc1ccc(Oc2ccccc2)cc1)c1cccnc1NCc1ccc2c(c1)OCO2 | – |
| > 20000 nM | O=C(Nc1ccc(Oc2ccccc2)cc1)c1cccnc1Nc1csc2ccccc12 | – |
| > 20000 nM | O=C(Nc1ccccc1Oc1ccccc1)c1cccnc1NCc1ccncc1 | – |
| 15 nM | O=C(Nc1ccc(Cl)cc1)c1ccccc1NCc1ccncc1 | – |
| 8 nM | O=C(Nc1cc(C(F)(F)F)cc(C(F)(F)F)c1)c1cccnc1NCc1ccncc1 | – |
| 9 nM | O=C(Nc1ccc(C(F)(F)F)cc1)c1cccnc1NCc1ccncc1 | – |
| – | Cc1ccc(C(=O)Nc2ccc(Cl)cc2)c(NCc2ccncc2)n1 | Ki [2]: > 10000 nM |
| 106 nM | CCc1cccc(NC(=O)c2cccnc2NCc2ccncc2)c1 | – |
| – | O=C(Nc1ccc(Cl)cc1)c1cccnc1NCc1ccncc1 | Ki [2]: 8 nM; IC50 (HUVEC [3]): 8 nM; IC50 (HUVEC [4]): > 1000 nM; bioavailability [5]: 45%; clearance [6]: 73.3 mL/min/kg; AUC [7]: 20000 ng·h/mL; Activity (A-431): Dose-dependent effect |
| 70 nM | O=C(Nc1ccc(Oc2ccccc2)cc1)c1cccnc1Nc1ccc2cn[nH]c2c1 | – |
| 2 nM | O=C(Nc1ccc(C2CCCCC2)cc1)c1cccnc1NCc1ccncc1 | – |
| – | O=C(Nc1ccc(Cl)cc1)c1sccc1NCc1ccncc1 | Ki [2]: 120 nM |
| 4 nM | O=C(Nc1ccc(Cl)c(C(F)(F)F)c1)c1cccnc1NCc1ccncc1 | – |
| 140 nM | O=C(Nc1ccc(Cl)cc1)c1cncnc1NCc1ccncc1 | – |
| > 10000 nM | O=C(Nc1ccc(Cl)cc1)C1CCCCC1NCc1ccncc1 (configuration not stated) | – |
| > 6660 nM | CN1CCN(c2ccc(NC(=O)c3cccnc3NCc3ccncc3)cc2)CC1 | – |
| > 10000 nM | O=C(Nc1ccc(Cl)cc1)c1ncccc1NCc1ccncc1 | – |
| 2 nM | O=C(Nc1cccc(Cl)c1)c1cccnc1NCc1ccncc1 | IC50 (HUVEC [3]): 40 nM; IC50 (HUVEC [4]): > 1000 nM |
| 23 nM | O=C(Nc1ccc(OC(F)(F)F)cc1)c1cccnc1NCc1ccncc1 | – |
